{
  "source": "ChEMBL document CHEMBL3091454",
  "about": "“Improved Cav2.2 Channel Inhibitors through a gem-Dimethylsulfone Bioisostere Replacement of a Labile Sulfonamide” (ACS Med Chem Lett, 2013)",
  "key": {"[1]": {"molecular_target": "T1, Voltage-dependent N-type calcium channel subunit alpha-1B (Homo sapiens, UniProt Q00975)", "test": "Inhibition of Cav2.2-mediated calcium influx in HEK cells by FLIPR assay", "assay_type": "cell-based, HEK293", "summary_of_the_method": "(§1)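 Cav2.2 calcium-influx FLIPR assay; compounds screened for percent inhibition at single concentration, active ones titrated for IC50; values averaged over n ≥ 3.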"}, "[2]": {"molecular_target": "CYP3A4 (Homo sapiens, UniProt P08684)", "sequence (P08684 whole entry)": "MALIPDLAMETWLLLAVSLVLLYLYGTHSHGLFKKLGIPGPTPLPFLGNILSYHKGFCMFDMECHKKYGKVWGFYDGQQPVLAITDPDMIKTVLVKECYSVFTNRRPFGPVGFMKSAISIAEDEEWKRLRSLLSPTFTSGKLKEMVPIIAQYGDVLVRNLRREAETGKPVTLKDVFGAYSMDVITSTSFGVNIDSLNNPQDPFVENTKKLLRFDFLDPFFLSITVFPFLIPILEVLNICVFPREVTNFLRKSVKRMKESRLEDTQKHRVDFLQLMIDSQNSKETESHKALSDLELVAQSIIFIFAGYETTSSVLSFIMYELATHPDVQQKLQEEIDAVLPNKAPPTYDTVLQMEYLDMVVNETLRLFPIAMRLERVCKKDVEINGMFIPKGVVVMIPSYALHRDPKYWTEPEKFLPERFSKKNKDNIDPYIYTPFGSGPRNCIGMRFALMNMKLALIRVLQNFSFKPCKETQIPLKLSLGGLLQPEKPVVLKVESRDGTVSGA", "test": "Inhibition of CYP3A4 (unknown origin) at 10 uM relative to control", "assay_type": "ADME"}, "[3]": {"molecular_target": "T2, Nuclear receptor subfamily 1 group I member 2 (Homo sapiens, UniProt O75469)", "T2 sequence (O75469 whole entry)": "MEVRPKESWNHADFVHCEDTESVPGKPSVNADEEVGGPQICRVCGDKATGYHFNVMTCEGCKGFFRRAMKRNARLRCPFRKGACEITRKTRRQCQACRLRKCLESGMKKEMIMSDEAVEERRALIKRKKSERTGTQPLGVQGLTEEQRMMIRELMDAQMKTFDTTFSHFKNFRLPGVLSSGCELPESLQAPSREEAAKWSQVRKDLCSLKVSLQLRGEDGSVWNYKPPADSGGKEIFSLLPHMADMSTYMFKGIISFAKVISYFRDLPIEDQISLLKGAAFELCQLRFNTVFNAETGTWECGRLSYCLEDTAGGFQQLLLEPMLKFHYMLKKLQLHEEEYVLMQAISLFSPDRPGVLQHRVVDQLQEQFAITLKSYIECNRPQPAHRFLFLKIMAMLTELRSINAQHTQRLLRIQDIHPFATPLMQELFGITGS", "test": "Activation of PXR (unknown origin)"}, "[4]": {"molecular_target": "hERG (KCNH2) (Homo sapiens, UniProt Q12809)", "sequence (Q12809 whole entry)": "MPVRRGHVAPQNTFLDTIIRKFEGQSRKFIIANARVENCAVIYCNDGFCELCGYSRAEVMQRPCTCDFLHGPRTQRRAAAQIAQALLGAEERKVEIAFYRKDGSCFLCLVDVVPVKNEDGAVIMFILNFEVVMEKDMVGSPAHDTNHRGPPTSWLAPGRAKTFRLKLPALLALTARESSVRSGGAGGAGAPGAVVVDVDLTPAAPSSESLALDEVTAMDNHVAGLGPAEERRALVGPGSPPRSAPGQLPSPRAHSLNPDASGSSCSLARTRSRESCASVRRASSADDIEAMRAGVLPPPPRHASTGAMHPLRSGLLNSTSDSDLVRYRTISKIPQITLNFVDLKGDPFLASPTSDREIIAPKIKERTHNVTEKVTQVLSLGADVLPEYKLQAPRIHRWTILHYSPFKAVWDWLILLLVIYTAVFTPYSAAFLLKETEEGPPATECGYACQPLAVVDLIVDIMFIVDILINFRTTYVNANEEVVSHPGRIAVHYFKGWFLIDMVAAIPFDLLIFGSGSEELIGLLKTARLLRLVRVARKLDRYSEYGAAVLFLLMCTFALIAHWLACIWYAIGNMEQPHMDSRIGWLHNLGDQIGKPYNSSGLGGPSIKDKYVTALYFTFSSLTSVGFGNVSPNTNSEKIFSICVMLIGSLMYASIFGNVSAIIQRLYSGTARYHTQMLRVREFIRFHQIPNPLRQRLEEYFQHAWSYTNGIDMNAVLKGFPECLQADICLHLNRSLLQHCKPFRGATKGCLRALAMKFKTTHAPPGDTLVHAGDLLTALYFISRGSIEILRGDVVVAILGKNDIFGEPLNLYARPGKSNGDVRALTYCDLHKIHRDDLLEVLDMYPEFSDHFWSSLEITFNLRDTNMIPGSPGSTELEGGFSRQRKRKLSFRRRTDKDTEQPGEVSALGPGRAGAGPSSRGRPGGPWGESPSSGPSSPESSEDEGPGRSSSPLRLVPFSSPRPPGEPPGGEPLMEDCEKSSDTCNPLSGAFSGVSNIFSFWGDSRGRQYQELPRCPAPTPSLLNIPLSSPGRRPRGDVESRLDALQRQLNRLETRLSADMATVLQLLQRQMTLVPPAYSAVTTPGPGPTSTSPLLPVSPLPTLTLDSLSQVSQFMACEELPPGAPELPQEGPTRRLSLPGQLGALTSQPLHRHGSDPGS", "test": "Displacement of [35S]MK-499 from human ERG at 10 uM relative to control", "details": "probe [35S]MK-499", "summary_of_the_method": "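hERG binding assessed by displacement of [35S]MK-499; percent inhibition at 10 μM test compound.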"}, "[5]": {"test": "Metabolic stability in human liver microsomes assessed as compound remaining at 10 uM after 1 hr in presence of NADPH", "assay_type": "ADME", "details": "read-out: Stability", "summary_of_the_method": "(§2)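 Liver microsomes (rat or human) incubated with compound and NADPH for 1 h; percent of parent remaining. Table footnote gives 10 μM compound, 1 mM NADPH, 1 mg/mL protein; text gives 1 μM substrate, 1 mg/mL protein.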"}, "[6]": {"test_system": "Liver microsome", "test": "Drug metabolism in human liver microsomes assessed as 3-(trifluoromethyl)-benzenesulfonamide level after 1 hr in presence of NADPH", "assay_type": "ADME"}, "[7]": {"test": "Metabolic stability in rat liver microsomes assessed as compound remaining at 10 uM after 1 hr in presence of NADPH", "assay_type": "ADME", "details": "read-out: Stability", "summary_of_the_method": "as §2"}, "[8]": {"test_system": "Liver microsome", "test": "Drug metabolism in rat liver microsomes assessed as 3-(trifluoromethyl)-benzenesulfonamide level after 1 hr in presence of NADPH", "assay_type": "ADME"}, "[9]": {"test_system": "Rattus norvegicus", "test": "Normalized AUC in rat whole blood at 3 mg/kg, po", "assay_type": "ADME, organism-based", "design": "dose 3 mg/kg, route oral", "details": "in vivo", "summary_of_the_method": "(§3)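 Rats dosed 3 mg/kg orally and 1 mg/kg intravenously; PK parameters derived from whole-blood concentrations. Normalized oral AUC given in μM·h·kg/mg, clearance in mL/min/kg, plus half-life and oral bioavailability.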"}, "[10]": {"test_system": "Rattus norvegicus", "test": "Antinociceptive activity in rat inflammatory pain model assessed as reversal of CFA-induced mechanical allodynia at 30 mg/kg, po after 3 hrs", "assay_type": "functional", "summary_of_the_method": "(§4)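 Rats given intraplantar complete Freund's adjuvant in the hind paws to induce inflammatory pain; mechanical allodynia assessed 1 and 3 h after a single oral dose. Percent reversal per rat calculated as (postdose − predose)/(preinjury − predose), averaged over n = 6 rats.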"}, "[11]": {"test_system": "Rattus norvegicus", "test": "Antinociceptive activity in rat inflammatory pain model assessed as reversal of CFA-induced mechanical allodynia at 30 mg/kg, po after 1 hr", "assay_type": "functional", "summary_of_the_method": "as §4"}, "[12]": {"test": "Clearance in rat at 3 mg/kg, po and 1 mg/kg, iv", "assay_type": "ADME, organism-based", "details": "in vivo", "summary_of_the_method": "as §3"}, "[13]": {"test": "Oral bioavailability in rat at 3 mg/kg", "assay_type": "ADME, organism-based", "details": "in vivo", "summary_of_the_method": "as §3"}, "[14]": {"molecular_target": "T1, Voltage-dependent N-type calcium channel subunit alpha-1B", "test": "Inhibition of Cav2.2-mediated calcium influx in HEK cells at 10 uM by FLIPR assay relative to control", "assay_type": "cell-based", "details": "HEK293, 1 uM, in the assay text read “at 1 uM” for “at 10 uM”", "summary_of_the_method": "as §1"}},
  "data": [
    {"smiles": "CS(=O)(=O)c1ccc(C(=O)N2CCC(N(C3CC3)S(=O)(=O)c3cccc(C(F)(F)F)c3)CC2)c(C(F)(F)F)c1", "values": [
      {"measurement": "IC50", "setting": "[1]", "value": 0.021, "unit": "µM"},
      {"measurement": "inhibition at 10 µM", "setting": "[2]", "value": 75, "unit": "%"},
      {"measurement": "EC50", "setting": "[3]", "value": 2.8, "unit": "µM"},
      {"measurement": "inhibition at 10 µM", "setting": "[4]", "value": 58, "unit": "%"}
    ]},
    {"smiles": "CS(=O)(=O)c1ccc(F)cc1C(=O)N1CCC(N(C2CC2)S(=O)(=O)c2cccc(C(F)(F)F)c2)C1", "note": "(racemic)", "values": [
      {"measurement": "IC50", "setting": "[1]", "value": 0.37, "unit": "µM"}
    ]},
    {"smiles": "C[C@H]1[C@H](N(C2CC2)S(=O)(=O)c2cccc(C(F)(F)F)c2)CN1C(=O)c1cc(F)ccc1S(C)(=O)=O", "note": "(racemic)", "values": [
      {"measurement": "IC50", "setting": "[1]", "value": 0.43, "unit": "µM"}
    ]},
    {"smiles": "CC(C1CCN(C(=O)c2ccc(S(C)(=O)=O)cc2OC(F)(F)F)CC1)S(=O)(=O)c1cccc(C(F)(F)F)c1", "note": "(stereo in doubt; 30 en-2)", "values": [
      {"measurement": "IC50", "setting": "[1]", "value": 0.37, "unit": "µM"}
    ]},
    {"smiles": "CS(=O)(=O)c1ccc(F)cc1C(=O)N1CC(N(C2CC2)S(=O)(=O)c2cccc(C(F)(F)F)c2)C1", "values": [
      {"measurement": "IC50", "setting": "[1]", "value": 0.97, "unit": "µM"}
    ]},
    {"smiles": "CCN(C1CCN(C(=O)c2ccccc2OC(F)(F)F)CC1)S(=O)(=O)c1cccc(C(F)(F)F)c1", "values": [
      {"measurement": "IC50", "setting": "[1]", "value": 0.47, "unit": "µM"},
      {"measurement": "remaining at 1 h, 10 µM", "setting": "[5]", "value": 30, "unit": "%"},
      {"measurement": "Drug metabolism", "setting": "[6]", "value": 1.16, "unit": "µM"},
      {"measurement": "remaining at 1 h, 10 µM", "setting": "[7]", "value": 3.4, "unit": "%"},
      {"measurement": "Drug metabolism", "setting": "[8]", "value": 0.08, "unit": "µM"}
    ]},
    {"smiles": "CN(C1CCN(C(=O)c2ccccc2S(C)(=O)=O)CC1)S(=O)(=O)c1cccc(C(F)(F)F)c1", "values": [
      {"measurement": "IC50", "setting": "[1]", "value": 0.46, "unit": "µM"},
      {"measurement": "remaining at 1 h, 10 µM", "setting": "[5]", "value": 26, "unit": "%"},
      {"measurement": "Drug metabolism", "setting": "[6]", "value": 0.95, "unit": "µM"},
      {"measurement": "remaining at 1 h, 10 µM", "setting": "[7]", "value": 18, "unit": "%"},
      {"measurement": "Drug metabolism", "setting": "[8]", "value": 0.08, "unit": "µM"}
    ]},
    {"smiles": "CC1(N(C2CC2)S(=O)(=O)c2cccc(C(F)(F)F)c2)CCN(C(=O)c2cc(F)ccc2S(C)(=O)=O)CC1", "values": [
      {"measurement": "IC50", "setting": "[1]", "value": 0.71, "unit": "µM"},
      {"measurement": "Drug metabolism", "setting": "[6]", "value": 0.04, "unit": "µM"},
      {"measurement": "Drug metabolism", "setting": "[8]", "value": 0.06, "unit": "µM"}
    ]},
    {"smiles": "CS(=O)(=O)c1ccc(F)cc1C(=O)N1CCC2(CCN(S(=O)(=O)c3cccc(C(F)(F)F)c3)CC2)C1", "values": [
      {"measurement": "IC50", "setting": "[1]", "value": 0.19, "unit": "µM"}
    ]},
    {"smiles": "CS(=O)(=O)c1ccc(C#N)cc1C(=O)N1CCC(N(C2CC2)S(=O)(=O)c2cccc(C(F)(F)F)c2)CC1", "values": [
      {"measurement": "IC50", "setting": "[1]", "value": 0.67, "unit": "µM"},
      {"measurement": "inhibition at 10 µM", "setting": "[2]", "value": 59, "unit": "%"},
      {"measurement": "EC50", "setting": "[3]", "value": 5, "unit": "µM"},
      {"measurement": "inhibition at 10 µM", "setting": "[4]", "value": 41, "unit": "%"}
    ]},
    {"smiles": "NS(=O)(=O)c1cccc(C(F)(F)F)c1", "values": [
      {"measurement": "IC50", "setting": "[1]", "value": "> 10", "unit": "µM"},
      {"measurement": "AUC/dose", "setting": "[9]", "value": 111, "unit": "µM·kg·h/mg"},
      {"measurement": "Efficacy", "setting": "[10]", "value": 44, "unit": "%"},
      {"measurement": "Efficacy", "setting": "[11]", "value": 53, "unit": "%"},
      {"measurement": "clearance", "setting": "[12]", "value": 0.0186, "unit": "L/h/kg"},
      {"measurement": "bioavailability", "setting": "[13]", "value": 46, "unit": "%"}
    ]},
    {"smiles": "CS(=O)(=O)c1cc(C#N)ccc1C(=O)N1CCC(N(C2CC2)S(=O)(=O)c2cccc(C(F)(F)F)c2)CC1", "values": [
      {"measurement": "IC50", "setting": "[1]", "value": 0.45, "unit": "µM"},
      {"measurement": "inhibition at 10 µM", "setting": "[2]", "value": 86, "unit": "%"},
      {"measurement": "EC50", "setting": "[3]", "value": 8.4, "unit": "µM"},
      {"measurement": "inhibition at 10 µM", "setting": "[4]", "value": 66, "unit": "%"}
    ]},
    {"smiles": "CS(=O)(=O)c1ccc(C(=O)N2CCC(N(C(=O)c3cccc(C(F)(F)F)c3)C3CC3)CC2)c(OC(F)(F)F)c1", "values": [
      {"measurement": "inhibition", "setting": "[14]", "value": 48, "unit": "%"}
    ]},
    {"smiles": "CC(C1CCN(C(=O)c2ccc(S(C)(=O)=O)cc2OC(F)(F)F)CC1)S(=O)(=O)c1cccc(C(F)(F)F)c1", "note": "(stereo in doubt; 30 en-1)", "values": [
      {"measurement": "IC50", "setting": "[1]", "value": 0.088, "unit": "µM"}
    ]},
    {"smiles": "CS(=O)(=O)c1ccc(C(=O)N2CCC(N(C3CC3)S(=O)(=O)c3cccc(C(F)(F)F)c3)CC2)c(Cl)c1", "values": [
      {"measurement": "IC50", "setting": "[1]", "value": 0.29, "unit": "µM"},
      {"measurement": "inhibition at 10 µM", "setting": "[2]", "value": 78, "unit": "%"},
      {"measurement": "EC50", "setting": "[3]", "value": 10.8, "unit": "µM"},
      {"measurement": "inhibition at 10 µM", "setting": "[4]", "value": 32, "unit": "%"}
    ]}
  ]
}
